Compound activity as filed in PubChem.
TRPC4 agonist = opens the mouse TRPC4 cation channel; HEK293 TRPC4beta/mu-opioid, Fluo4 calcium fluorescence; active compounds read high; B-score at 10 µM; AID 2237; hit rate 0.49% among 310,000;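 active means B-score above 5 SD of library B-scores, and initial fluorescence ratio not above library mean plus 5 SD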;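 further: positive B-score marks a calcium rise read as TRPC4 activation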
Target sequence (Q9QUQ5 whole entry, looked up): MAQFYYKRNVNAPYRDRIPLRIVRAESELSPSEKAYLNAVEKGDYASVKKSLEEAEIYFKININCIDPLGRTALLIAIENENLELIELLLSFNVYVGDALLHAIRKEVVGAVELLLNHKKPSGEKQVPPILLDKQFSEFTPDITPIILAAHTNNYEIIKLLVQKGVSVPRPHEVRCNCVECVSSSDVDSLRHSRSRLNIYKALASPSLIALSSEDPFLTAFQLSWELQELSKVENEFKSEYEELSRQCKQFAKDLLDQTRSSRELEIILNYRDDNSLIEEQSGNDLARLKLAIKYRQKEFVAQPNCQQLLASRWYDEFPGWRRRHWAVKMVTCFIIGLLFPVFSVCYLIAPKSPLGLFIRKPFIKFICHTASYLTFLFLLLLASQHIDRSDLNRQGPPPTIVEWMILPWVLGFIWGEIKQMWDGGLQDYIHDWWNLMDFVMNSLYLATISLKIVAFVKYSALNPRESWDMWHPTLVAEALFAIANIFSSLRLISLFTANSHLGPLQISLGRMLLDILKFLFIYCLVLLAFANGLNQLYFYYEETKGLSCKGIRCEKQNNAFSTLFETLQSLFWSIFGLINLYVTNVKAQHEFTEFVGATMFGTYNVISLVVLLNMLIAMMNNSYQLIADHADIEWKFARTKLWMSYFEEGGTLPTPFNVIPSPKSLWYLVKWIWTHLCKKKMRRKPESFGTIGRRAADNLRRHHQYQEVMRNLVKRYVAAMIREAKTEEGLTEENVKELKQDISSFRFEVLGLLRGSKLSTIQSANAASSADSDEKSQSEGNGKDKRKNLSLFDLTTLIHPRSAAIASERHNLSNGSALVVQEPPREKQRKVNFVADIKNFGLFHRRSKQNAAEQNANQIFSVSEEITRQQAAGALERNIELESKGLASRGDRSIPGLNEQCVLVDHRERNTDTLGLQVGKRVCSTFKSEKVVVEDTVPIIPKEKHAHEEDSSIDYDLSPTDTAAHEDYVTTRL
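Assay system: HEK293 stable line with TRPC4beta plus mu-opioid receptor. Times: dye 45 min RT, read 110 s. Measured by: kinetic Fluo4 calcium fluorescence. Measure: B score of integrated ratio. Controls: assay buffer as low control, maximal DAMGO as high control.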
TRPC4 inh = blocks the mouse TRPC4 cation channel. B-score at 10 µM. hit rate 0.39% among 300,000. HEK293 TRPC4beta/mu-opioid, DAMGO-evoked Fluo4 calcium flux; active compounds read low. Q9QUQ5;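 active means B-score over 3 SD under the library average, no early fluorescence shift, positive overall ratio signal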
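Test system – stable TRPC4beta/mu-opioid receptor HEK293 cells · Probe or stimulus – DAMGO, a submaximal dose followed by a maximal one · Dosing – one concentration per compound · Signal – Fluo4 calcium fluorescence by kinetic imaging, 5 s 1 Hz baseline · Evaluation – per-well B score of integrated baseline-normalized Fluo4 ratio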
TRPC6 inhibitor = inhibitors of mouse TRPC6 channel | HEK293-TRPC6, membrane potential dye, ACh-evoked depolarization; active compounds read low | B-score at 10 µM | hit rate 1.1% among 310,000 | Q61143 | AID 2553;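 active means B-score under library mean minus 3 SD, initial fluorescence not abnormally high, positive integrated signal ratio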;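 further: B-score derived from integrated fluorescence ratio over the kinetic read; more negative B-score means stronger inhibition of depolarization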
TRPC4 PAM = allosterically enhances the mouse TRPC4 cation channel; Q9QUQ5; HEK293 TRPC4beta/mu-opioid, DAMGO EC20, Fluo-4 Ca2+ flux; active compounds read high; B-score at 10 µM; hit rate 0.42% among 310,000; AID 2227;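 active means B-score of calcium response area above 5 SD of library B-scores, with initial fluorescence ratio within 5 SD of library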
TRPC6 activator = activates the mouse TRPC6 cation channel. B-score at 10 µM. AID 2550. hit rate 0.13% among 310,000. HEK293-TRPC6 membrane potential dye fluorescence; active compounds read high. Q61143;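 active means B-score of the integrated fluorescence ratio above library mean plus 3 SD, and starting fluorescence ratio within library mean plus 5 SD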;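 further: higher score means more depolarization so channel activation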
TRPC4 sel inh 2 = second check of whether TRPC6 inhibitors also affect mouse TRPC4; inhibition, % at 10 µM; HEK293 TRPC4/MOR, membrane potential dye fluorescence; channel activated by saturating DAMGO dose; shares compounds with TRPC6 inhibitor; hit rate 42% among 920;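 active means compounds whose fluorescence signal differed from control wells by over 3 SD, either direction, in both duplicate plates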
TRPC4 spec = tests whether TRPC6 inhibitors also affect mouse TRPC4 | shares compounds with TRPC6 inhibitor | HEK293 TRPC4/mu-opioid, membrane potential fluorescence | activity change, negative = inhibition, % at 10 µM | hit rate 61% among 920;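 active means rise or fall in signal beyond 3 SD of buffer-only wells in both replicate plates, either sign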;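 further: integrated kinetic ratio of fluorescence range over baseline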
HEK293 MPD ctr 2-1 = parental HEK293 nonspecific activity of TRPC6 inhibitors, second screen; signal change vs control, % at 10 µM; parental HEK293 membrane potential dye fluorescence; maximal acetylcholine challenge after compound addition; hit rate 31% among 920; shares compounds with TRPC6 inhibitor;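 active means membrane potential signal moving either way by over 3 SD of the maximum-effect control, in both duplicate plates, meaning non-specific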
HEK293 MPD ctr-1 = counter-screen for TRPC6 inhibitors: effect in parental HEK293 cells | parental HEK293 membrane potential dye fluorescence | membrane potential signal change, % at 10 µM | hit rate 60% among 920 | shares compounds with TRPC6 inhibitor;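 active means membrane potential signal shifting up or down by more than 3 SD of buffer-only wells, on both duplicate plates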
HEK293 MPD ctr-2 = counter-screen for TRPC6 modulators: effect in parental HEK293 cells; shares compounds with TRPC6 inhibitor; membrane potential dye fluorescence; membrane potential signal change, % at 10 µM; hit rate 51% among 2,400; AID 488924;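 active means membrane potential signal moves up or down beyond 5 SD from buffer-only wells, on both duplicate plates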
HEK293 MPD ctr 2-2 = parental HEK293 nonspecific activity of TRPC6 modulators, second screen. shares compounds with TRPC6 inhibitor. membrane potential dye fluorescence; after compound, maximal acetylcholine stimulation. inhibition, % at 10 µM. hit rate 14% among 2,400;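 active means membrane potential signal drops by more than 5 SD from the mean control signal, in both duplicate plates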
TRPC4 ctr mod = selectivity of TRPC6 modulators against mouse TRPC4 | shares compounds with TRPC6 inhibitor | HEK293 TRPC4/mu-opioid, membrane potential fluorescence | percent change from control (negative = decrease, positive = increase), % at 10 µM | hit rate 69% among 2,400 | AID 488927;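 active means membrane potential signal moved up or down beyond 5 SD of buffer control wells, in both duplicate plates, actives on both sides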
TRPC4/MOR inh 2 = mouse TRPC4 off-target activity of TRPC6 modulators, second screen; shares compounds with TRPC6 inhibitor; HEK293 TRPC4/mu-opioid, membrane potential dye fluorescence; stimulated with maximal-effect DAMGO; inhibition, % at 10 µM; hit rate 55% among 2,400; AID 488928;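 active means drop in membrane potential signal beyond 5 SD of the control wells in both duplicate plates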;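 further: TRPC4 counter screen for TRPC6 hits run under conditions tuned for TRPC6 not TRPC4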
TRPC6 block conf = confirmation of mouse TRPC6 inhibitors | shares compounds with TRPC6 inhibitor | HEK293-TRPC6, membrane potential dye, ACh-evoked depolarization | inhibition, % at 10 µM | hit rate 43% among 3,300;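 active means fluorescence ratio falls more than 5 SD below the full-stimulation control mean, in both duplicate runs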;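 further: integrated fluorescence ratio of peak minus minimum over baseline after agonist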
TRPC6 act conf = confirmation of mouse TRPC6 activators. HEK293-TRPC6 membrane potential dye fluorescence, FDSS. shares compounds with TRPC6 inhibitor. activation, % at 10 µM. hit rate 11% among 2,800;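 active means ratio signal rise beyond 5 SD above unstimulated control wells' mean, seen in both duplicate runs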
Hits are given with their value; . = inactive; / = no result given. A selection: hits, their analogues and other compounds. The true share with any hit is near 2.3%.

SMILES	TRPC4 agonist	TRPC4 inh	TRPC6 inhibitor	TRPC4 PAM	TRPC6 activator	HEK293 MPD ctr-2	HEK293 MPD ctr 2-2	TRPC4 ctr mod	TRPC4/MOR inh 2	TRPC6 block conf	TRPC6 act conf	others
CCCc1cc(=O)oc2cc(C)cc(OC(C)C(=O)NCCCn3ccnc3)c12 (stereo not drawn)	.	.	.	.	.	/	/	/	/	/	/
CC1CCN(Cc2c(O)ccc3c(=O)c(-c4nc5ccccc5s4)c(N)oc23)CC1	.	.	.	.	.	/	/	/	/	/	/
COc1ccccc1-n1c(-c2ccccc2)c[n+]2c1CCc1ccccc1-2	.	.	-9.9	.	.	92%	.	20%	40%	77%	.	TRPC4 sel inh 2=.;TRPC4 spec=1.8%;HEK293 MPD ctr 2-1=.;HEK293 MPD ctr-1=.
O=C1CC(c2ccco2)CC(O)=C1C=NCCN1CCNCC1 (stereo not drawn)	.	.	-8.7	.	.	/	/	/	/	.	.	TRPC4 sel inh 2=.;TRPC4 spec=.;HEK293 MPD ctr 2-1=.;HEK293 MPD ctr-1=.
COc1ccc(CCNC(=O)c2cnn3c(C(F)F)cc(C)nc23)cc1OC	.	.	.	.	.	/	/	/	/	/	/
COc1ccc(-c2csc(N(CCCN(C)C)C(=O)c3ccc(Br)cc3)n2)cc1	.	.	.	.	.	/	/	/	/	/	/
CN(CC#CC(O)(c1ccccc1)c1ccccc1)C(C)(C)C	.	.	-8.9	.	.	/	/	/	/	74%	/	TRPC4 sel inh 2=.;TRPC4 spec=6.1%;HEK293 MPD ctr 2-1=-16%;HEK293 MPD ctr-1=8.8%
COC(=O)c1cc(S(=O)(=O)NCCc2cccc(C)c2)cn1C	.	.	.	.	.	/	/	/	/	/	/
CC(C)c1ccc(NC(=O)[C@@H]2CCC(=O)N2C2OC(=O)c3ccccc32)cc1 (stereo partly drawn)	.	.	.	.	.	/	/	/	/	/	/
CC1CC1C(=O)OCC(=O)NNC(=O)COc1ccc(Br)cc1 (stereo not drawn)	.	.	.	.	.	/	/	/	/	/	/
CCOC(=O)N1CCC(N2Cc3cccc(C(=O)N4CCN(c5cccc(Cl)c5)CC4)c3C2=O)CC1	.	.	-6.3	.	.	100%	.	22%	.	42%	/
Cn1ccnc1C1CCCCN1Cc1nc(-c2ccc3c(c2)OCO3)no1 (stereo not drawn)	.	.	-5.3	.	.	184%	62%	44%	40%	48%	/
COc1cc2c(cc1OC)C(C)N(S(=O)(=O)c1ccc(C)cc1)CC2 (stereo not drawn)	.	.	-6.91	.	.	/	/	/	/	.	/	TRPC4 sel inh 2=.;TRPC4 spec=-0.1%;HEK293 MPD ctr 2-1=.;HEK293 MPD ctr-1=1.0%
CCN(CC)CCNc1nc2cc(OC)c(OC)cc2c2nc(-c3ccccc3)nn12	.	.	-12	.	.	/	/	/	/	76%	.	TRPC4 sel inh 2=38%;TRPC4 spec=-33%;HEK293 MPD ctr 2-1=32%;HEK293 MPD ctr-1=-384%
CCOC(=O)C1(Cc2cccc(OC)c2)CCN(Cc2cccn2-c2nccs2)CC1	.	.	-6.5	.	.	207%	.	34%	86%	.	/
O=C(CS(=O)(=O)c1cn(Cc2ccc(Cl)cc2)c2ccccc12)N1CCCC1	.	.	.	.	.	/	/	/	/	/	/
CN(C)CCN(C(=O)c1ccc2c(c1)OCCO2)c1nc2cc3c(cc2s1)OCO3	.	.	-6.37	.	.	-82.0%	99.5%	-24.5%	92.0%	87.5%	.
CCN(CC)CCCN(C(=O)c1cccc(C)c1)c1nc(-c2ccc(OC)cc2)cs1	.	.	-6.1	.	.	.	.	-14%	86%	83%	.
Cc1ccccc1NC(=O)CN1CCOCC1	.	.	.	.	14	.	.	.	.	.	.
CC(=O)Nc1sc(/C(C#N)=C/c2ccc(Cl)c(Cl)c2)nc1-c1ccc(C)cc1	.	.	.	.	13	254%	.	46%	.	.	76%
CCOCCCNC(=O)CN1C(=O)COc2ccc(S(=O)(=O)N3CCOCC3)cc21	.	.	.	.	.	/	/	/	/	/	/
CSc1ncc(C(=O)Nc2ccc(C(C)=O)cc2)c(C)n1	.	.	.	.	.	/	/	/	/	/	/
O=C(NNC(=O)c1sc2ccccc2c1Cl)Nc1ccc(Cl)cc1	.	.	.	.	.	/	/	/	/	/	/
CCCCOc1ccc(C(=O)N2CCN(CC(=O)Nc3ccc(C)cc3)CC2)cc1OC	.	.	.	.	.	/	/	/	/	/	/
Cc1ccc2nc(-c3cccc(N)c3)oc2c1	.	.	-5.5	.	.	.	.	.	.	.	.
SMILES	TRPC4 agonist	TRPC4 inh	TRPC6 inhibitor	TRPC4 PAM	TRPC6 activator	HEK293 MPD ctr-2	HEK293 MPD ctr 2-2	TRPC4 ctr mod	TRPC4/MOR inh 2	TRPC6 block conf	TRPC6 act conf	others
CC(NCCC1(C(C)C)CCOC(C)(C)C1)c1cccs1 (stereo not drawn)	.	.	.	.	.	/	/	/	/	/	/
Cc1cccn2c(=O)c3cc(C(=O)NCc4cccnc4)c(=N)n(C(C)C)c3nc12	.	.	-6.2	.	.	.	.	.	38%	.	.
O=C1/C(=C\c2ccc(O)c(O)c2)C(c2ccccc2)=NN1c1ccccc1	.	.	.	.	.	/	/	/	/	/	/
CCCCCCN1C=CC=C/C1=C\C=C(C#N)C#N	.	.	.	.	13	253%	.	75%	.	.	102%
COc1cccc(Nc2nc(NCCO)c3ccccc3n2)c1	.	.	-10.8	.	.	/	/	/	/	90.1%	.	TRPC4 sel inh 2=40.0%;TRPC4 spec=-21.7%;HEK293 MPD ctr 2-1=27.0%;HEK293 MPD ctr-1=-237.0%
Cc1cc(=O)n2c3ccccc3n(CC(O)CN3CCN(Cc4ccccc4)CC3)c2c1C#N (stereo not drawn)	.	.	-9.5	.	.	-157%	.	-36%	65%	.	.
Fc1ccc(CN2CCCCCCC2)cc1	.	.	.	.	.	/	/	/	/	/	/
CCn1c(SC)nnc1C1CCN(CC(=O)Nc2ccccc2N2CCOCC2)CC1	.	.	-5.4	.	.	.	.	.	.	.	.
